Results taken from ChEMBL document CHEMBL4765260, “Inclusion of a 5-fluorouracil moiety in nitrogenous bases derivatives as human carbonic anhydrase IX and XII inhibitors produced a targeted action against MDA-MB-231 and T47D breast cancer cells” (Eur J Med Chem, 2020).
Each block holds one compound with its values, some of them ahead of it. Active and inactive are the calls of the source. The rule behind the calls is not given here.

Assays:
Carbonic anhydrase 9 [1] = molecular target: T1, Carbonic anhydrase 9 (Homo sapiens, UniProt Q16790); test: Inhibition of recombinant human CA9 pre-incubated for 15 mins measured by phenol red dye based stopped flow CO2 hydration assay
Carbonic anhydrase 12 = Carbonic anhydrase 12 (Homo sapiens, UniProt O43570); test: Inhibition of recombinant human CA12 pre-incubated for 6 hrs measured by phenol red dye based stopped flow CO2 hydration assay
Carbonic anhydrase 12, sequence (O43570 whole entry): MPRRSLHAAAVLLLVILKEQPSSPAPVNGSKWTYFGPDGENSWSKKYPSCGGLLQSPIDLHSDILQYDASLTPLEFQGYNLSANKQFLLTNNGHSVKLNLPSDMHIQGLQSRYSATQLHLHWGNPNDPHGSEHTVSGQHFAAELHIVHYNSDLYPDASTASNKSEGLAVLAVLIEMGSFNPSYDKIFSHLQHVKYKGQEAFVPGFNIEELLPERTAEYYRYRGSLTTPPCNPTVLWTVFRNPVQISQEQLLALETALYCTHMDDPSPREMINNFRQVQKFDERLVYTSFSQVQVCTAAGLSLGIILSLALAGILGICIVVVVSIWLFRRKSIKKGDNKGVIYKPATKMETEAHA
How it was run: (§1)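 Stopped-flow CO2 hydration at 0.2 mM phenol red (557 nm) in 20 mM Hepes pH 7.5 with 20 mM Na2SO4, initial rates followed for 10–100 s. CO2 1.7–17 mM; ≥6 traces of the first 5–10% of reaction per inhibitor; uncatalysed rate subtracted. Inhibitor diluted in assay buffer down to 0.01 nM, preincubated with enzyme 6 h at room temperature. Values are means of 3 assays.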

Carbonic anhydrase 9 [2] = molecular target: T1, Carbonic anhydrase 9; test: Inhibition of recombinant human CA9 pre-incubated for 6 hrs measured by phenol red dye based stopped flow CO2 hydration assay; how it was run: as §1
Carbonic anhydrase 2 = Carbonic anhydrase 2 (Homo sapiens, UniProt P00918); test: Inhibition of recombinant human CA2 pre-incubated for 6 hrs measured by phenol red dye based stopped flow CO2 hydration assay; how it was run: as §1
Carbonic anhydrase 1 = Carbonic anhydrase 1 (Homo sapiens, UniProt P00915); test: Inhibition of recombinant human CA1 pre-incubated for 6 hrs measured by phenol red dye based stopped flow CO2 hydration assay; how it was run: as §1
Carbonic anhydrase 1, sequence (P00915 whole entry): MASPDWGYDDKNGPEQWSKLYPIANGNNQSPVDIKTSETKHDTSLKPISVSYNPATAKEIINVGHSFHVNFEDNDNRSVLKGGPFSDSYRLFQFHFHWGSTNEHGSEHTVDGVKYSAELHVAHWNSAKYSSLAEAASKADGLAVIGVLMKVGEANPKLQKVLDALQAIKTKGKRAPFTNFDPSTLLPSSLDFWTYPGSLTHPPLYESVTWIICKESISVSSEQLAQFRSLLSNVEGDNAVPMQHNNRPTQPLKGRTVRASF

MDA-MB-231 [3] = test: cells; settings: Homo sapiens, MDA-MB-231, 72 h
T47D [4] = test: Induction of cell cycle arrest in human T47D cells assessed as accumulation of cells in G2/M phase at […] uM measured after 24 hrs by DNA flow cytometry assay (reference value: 16.59%); type: functional
T47D [5] = test: Induction of apoptosis in human T47D cells assessed as necrotic cells at […] uM measured after 24 hrs by Annexin V-FITC stain based flow cytometry method (reference value: 1.91%); type: functional
T47D [6] = test: Induction of apoptosis in human T47D cells assessed as viable cells at […] uM measured after 24 hrs by Annexin V-FITC stain based flow cytometry method relative to control; type: functional, cell-based; settings: dose 7.56 µM
T47D [7] = test: Induction of cell cycle arrest in human T47D cells assessed as accumulation of cells in sub-G1 phase at […] uM measured after 24 hrs by DNA flow cytometry assay (reference value: 2.41%); type: functional
T47D [8] = test: Antiproliferative activity against human T47D cells assessed as cell viability measured after 72 hrs by SRB assay; type: functional, cell-based
How it was run: (§2)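 SRB colorimetric assay on ATCC-sourced cell lines kept in RPMI or DMEM with 10% heat-inactivated FBS, penicillin 100 units/mL and streptomycin at 37 °C in humidified 5% CO2. Preliminary screen: each compound tested in triplicate at two fixed concentrations (10 and 100). Read-out is percent cell viability.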

HL-60 = test: Antiproliferative activity against human HL-60 cells assessed as cell viability measured after 72 hrs by SRB assay; type: functional, cell-based; how it was run: as §2
SK-OV-3 = test: Antiproliferative activity against human SK-OV-3 cells assessed as cell viability measured after 72 hrs by SRB assay; type: functional, cell-based; how it was run: as §2
T47D [9] = test: Induction of apoptosis in human T47D cells assessed as late apoptotic cells at […] uM measured after 24 hrs by Annexin V-FITC stain based flow cytometry method (reference value: 0.17%); type: functional
HeLa = test: Antiproliferative activity against human HeLa cells assessed as cell viability measured after 72 hrs by SRB assay; type: functional, cell-based; how it was run: as §2
MDA-MB-231 [10] = test: Antiproliferative activity against human MDA-MB-231 cells assessed as cell viability measured after 72 hrs by SRB assay; type: functional, cell-based; how it was run: as §2
T47D [11] = test: cells; settings: Homo sapiens, 72 h
COLO 205 = test: Antiproliferative activity against human COLO 205 cells assessed as cell viability measured after 72 hrs by SRB assay; type: functional, cell-based; how it was run: as §2
MCF7 = test: Antiproliferative activity against human MCF7 cells assessed as cell viability measured after 72 hrs by SRB assay; type: functional, cell-based; how it was run: as §2
T47D [12] = test: Induction of apoptosis in human T47D cells assessed as early apoptotic cells at […] uM measured after 24 hrs by Annexin V-FITC stain based flow cytometry method (reference value: 0.39%); type: functional
A549 = test: Antiproliferative activity against human A549 cells assessed as cell viability measured after 72 hrs by SRB assay; type: functional, cell-based; how it was run: as §2
T47D [13] = test: Induction of apoptosis in human T47D cells assessed as viable cells at […] uM measured after 24 hrs by Annexin V-FITC stain based flow cytometry method; type: functional, cell-based; settings: dose 2.45 µM

SMILES: NS(=O)(=O)c1ccc(CCNC(=O)Cn2cc(F)c(=O)[nH]c2=O)cc1
Ki (Carbonic anhydrase 9 [1]): 24.8 nM

SMILES: Cc1cc(=O)oc2cc(-n3cc(Cn4cc(F)c(=O)[nH]c4=O)nn3)ccc12
Ki (Carbonic anhydrase 12): 408 nM
Ki (Carbonic anhydrase 9 [2]): 173 nM
Ki (Carbonic anhydrase 2): > 10000 nM
Ki (Carbonic anhydrase 1): > 10000 nM

SMILES: CN(C)c1ccc(CN(CCc2ccc(S(N)(=O)=O)cc2)C(=O)Cn2cc(F)c(=O)[nH]c2=O)cc1
Ki (Carbonic anhydrase 9 [1]): 26.8 nM

SMILES: NS(=O)(=O)c1cccc(-n2cc(Cn3cc(F)c(=O)[nH]c3=O)nn2)c1
Ki (Carbonic anhydrase 9 [1]): 105 nM

SMILES: NS(=O)(=O)c1ccc(CNC(=O)Cn2cc(F)c(=O)[nH]c2=O)cc1
Ki (Carbonic anhydrase 9 [1]): 29.2 nM

SMILES: NS(=O)(=O)c1ccc(O)c(NC(=O)Cn2cc(F)c(=O)[nH]c2=O)c1
IC50 (MDA-MB-231 [3]): 25500 nM
Ki (Carbonic anhydrase 9 [1]): 453 nM
Activity (T47D [4]; 7.56 µM): 26.83%
Activity (T47D [5]; 7.56 µM): 1.36%
Activity (T47D [6]): Active
Activity (T47D [7]; 7.56 µM): 12.72%
growth inhibition (GI) (T47D [8]): Active
growth inhibition (GI) (HL-60): inactive
growth inhibition (GI) (SK-OV-3): inactive
Activity (T47D [9]; 7.56 µM): 9.62%
growth inhibition (GI) (HeLa): inactive
growth inhibition (GI) (MDA-MB-231 [10]): Active
IC50 (T47D [11]): 7560 nM
growth inhibition (GI) (COLO 205): inactive
growth inhibition (GI) (MCF7): inactive
Activity (T47D [12]; 7.56 µM): 3.59%
growth inhibition (GI) (A549): inactive

SMILES: O=C(Cn1cc(F)c(=O)[nH]c1=O)Oc1ccc2ccc(=O)oc2c1
Ki (Carbonic anhydrase 12): 14.4 nM
Ki (Carbonic anhydrase 9 [2]): 36.8 nM
Ki (Carbonic anhydrase 2): > 10000 nM
Ki (Carbonic anhydrase 1): > 10000 nM

SMILES: NS(=O)(=O)c1ccc(CCN(Cc2ccc(F)cc2)C(=O)Cn2cc(F)c(=O)[nH]c2=O)cc1
Ki (Carbonic anhydrase 9 [1]): 11.8 nM

SMILES: Cc1cc(=O)oc2cc(NC(=O)Cn3cc(F)c(=O)[nH]c3=O)ccc12
IC50 (MDA-MB-231 [3]): 32000 nM
Ki (Carbonic anhydrase 12): 23.2 nM
growth inhibition (GI) (T47D [8]): Active
Ki (Carbonic anhydrase 9 [2]): 16.5 nM
growth inhibition (GI) (HL-60): inactive
growth inhibition (GI) (SK-OV-3): inactive
growth inhibition (GI) (HeLa): inactive
growth inhibition (GI) (MDA-MB-231 [10]): Active
IC50 (T47D [11]): 13200 nM
growth inhibition (GI) (COLO 205): inactive
Ki (Carbonic anhydrase 2): > 10000 nM
growth inhibition (GI) (MCF7): inactive
growth inhibition (GI) (A549): inactive
Ki (Carbonic anhydrase 1): > 10000 nM

SMILES: NS(=O)(=O)c1cccc(NC(=O)Cn2cc(F)c(=O)[nH]c2=O)c1
Ki (Carbonic anhydrase 9 [1]): 44.7 nM

Further lines, with some results ahead:

Ki (Carbonic anhydrase 9 [1]): 3.5 nM
SMILES: NS(=O)(=O)c1ccc(CCN(Cc2ccccc2)C(=O)Cn2cc(F)c(=O)[nH]c2=O)cc1

Ki (Carbonic anhydrase 9 [1]): 4.8 nM
SMILES: NS(=O)(=O)c1ccc(NC(=O)Cn2cc(F)c(=O)[nH]c2=O)cc1

Ki (Carbonic anhydrase 9 [1]): 11.2 nM
SMILES: NS(=O)(=O)c1ccc(-n2cc(Cn3cc(F)c(=O)[nH]c3=O)nn2)c(Cl)c1

Ki (Carbonic anhydrase 9 [1]): 4.9 nM
SMILES: N#Cc1ccc(CN(CCc2ccc(S(N)(=O)=O)cc2)C(=O)Cn2cc(F)c(=O)[nH]c2=O)cc1

Ki (Carbonic anhydrase 9 [1]): 3.8 nM
SMILES: NS(=O)(=O)c1ccc(-n2cc(Cn3cc(F)c(=O)[nH]c3=O)nn2)c(Br)c1

IC50 (MDA-MB-231 [3]): 22800 nM
Ki (Carbonic anhydrase 9 [1]): 0.47 nM
IC50 (T47D [11]): 33500 nM
SMILES: NS(=O)(=O)c1ccc(-n2cc(Cn3cc(F)c(=O)[nH]c3=O)nn2)cc1
growth inhibition (GI) (T47D [8]): Active
growth inhibition (GI) (HL-60): inactive
growth inhibition (GI) (SK-OV-3): inactive
growth inhibition (GI) (HeLa): inactive
growth inhibition (GI) (MDA-MB-231 [10]): Active
growth inhibition (GI) (COLO 205): inactive
growth inhibition (GI) (MCF7): inactive
growth inhibition (GI) (A549): inactive

IC50 (MDA-MB-231 [3]): 6860 nM
Ki (Carbonic anhydrase 9 [1]): 1.9 nM
IC50 (T47D [11]): 2450 nM
SMILES: COc1ccc(CN(CCc2ccc(S(N)(=O)=O)cc2)C(=O)Cn2cc(F)c(=O)[nH]c2=O)cc1
Activity (T47D [4]; 2.45 µM): 35.47%
Activity (T47D [5]; 2.45 µM): 2.51%
Activity (T47D [7]; 2.45 µM): 18.04%
growth inhibition (GI) (T47D [8]): Active
growth inhibition (GI) (HL-60): inactive
growth inhibition (GI) (SK-OV-3): inactive
Activity (T47D [9]; 2.45 µM): 12.19%
growth inhibition (GI) (HeLa): inactive
growth inhibition (GI) (MDA-MB-231 [10]): Active
growth inhibition (GI) (COLO 205): inactive
growth inhibition (GI) (MCF7): inactive
Activity (T47D [12]; 2.45 µM): 7.31%
growth inhibition (GI) (A549): inactive
Activity (T47D [13]): Active

IC50 (MDA-MB-231 [3]): 40900 nM
Ki (Carbonic anhydrase 9 [1]): 4.2 nM
IC50 (T47D [11]): 18900 nM
SMILES: NS(=O)(=O)c1ccc(CCN(Cc2ccc(Cl)cc2)C(=O)Cn2cc(F)c(=O)[nH]c2=O)cc1
growth inhibition (GI) (T47D [8]): Active
growth inhibition (GI) (HL-60): inactive
growth inhibition (GI) (SK-OV-3): inactive
growth inhibition (GI) (HeLa): inactive
growth inhibition (GI) (MDA-MB-231 [10]): Active
growth inhibition (GI) (COLO 205): inactive
growth inhibition (GI) (MCF7): inactive
growth inhibition (GI) (A549): inactive
